ChEMBL document CHEMBL4229410, “Facile construction of fused benzimidazole-isoquinolinones that induce cell-cycle arrest and apoptosis in colorectal cancer cells” (Bioorg Med Chem, 2018)
Activity calls are given as the source filed them. The rule behind the calls is not given here.

Columns and labels:
SW-620 [1] = experiment: Growth inhibition of human SW620 cells by MTT assay; type: functional
How it was run: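 MTT viability assay: 3×10³ cells/well were pre-incubated for 24 h, then exposed to 0, 12.5, 25, 50, 100 or 200 μM for 12, 24, 48 or 72 h. MTT was added at 0.5 mg/mL final for 4 h, formazan dissolved in DMSO, and absorbance read at 570 nm. GI₅₀ was taken from growth-inhibition curves; mean ± SD of three independent experiments, each in sextuplicate.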

[2] = biological target: Dual specificity mitogen-activated protein kinase kinase 1 (Homo sapiens, UniProt Q02750); experiment: Inhibition of full length human MEK1 (M1 to V393 residues) expressed in mammalian expression system assessed as residual activity at 5 uM by KINOMEscan assay relative to control
HT-29 [3] = experiment: Inhibition of PI3K in human HT-29 cells assessed as reduction in AKT phosphorylation at S473 residue up to 75 uM after 48 hrs by Western blot analysis; type: cell-based
[4] = biological target: Macrophage colony-stimulating factor 1 receptor (Homo sapiens, UniProt P07333); experiment: Binding affinity to human CSF1R (I564 to S939 residues) expressed in bacterial expression system by KINOMEscan assay
SW-620 [5] = experiment: Induction of apoptosis in human SW620 cells assessed as late apoptotic cells at 75 uM after 48 hrs by Annexin-V-FITC/propidium iodide staining based flow cytometry (reference value: 1.2%); type: functional
[6] = biological target: Glycogen synthase kinase-3 beta (Homo sapiens, UniProt P49841); experiment: Inhibition of full length human GSK3B (M1 to T433 residues) expressed in mammalian expression system assessed as residual activity at 5 uM by KINOMEscan assay relative to control
HT-29 [7] = experiment: Upregulation of p21 expression in human HT-29 cells after 48 hrs by Western blot analysis; type: functional, cell-based
[8] = test system: Serine/threonine-protein kinase B-raf (Homo sapiens), P15056 [V600E]; experiment: Inhibition of human BRAF (S429 to E741 residues) V600E mutant expressed in mammalian expression system assessed as residual activity at 5 uM by KINOMEscan assay relative to control
SW-620 [9] = experiment: Cell cycle arrest in human SW620 cells assessed as accumulation at G2-phase at 75 uM after 48 hrs by propidium iodide staining based flow cytometry (reference value: 14.08%); type: functional
[10] = biological target: Mitogen-activated protein kinase kinase kinase 9 (Homo sapiens, UniProt P80192); experiment: Inhibition of human MLK1 (V88 to W426 residues) expressed in bacterial expression system assessed as residual activity at 5 uM by KINOMEscan assay relative to control
[11] = biological target: Dual specificity mitogen-activated protein kinase kinase 2 (Homo sapiens, UniProt P36507); experiment: Binding affinity to full length human MEK2 (M1 to V400 residues) expressed in mammalian expression system by KINOMEscan assay
[12] = biological target: Inhibitor of nuclear factor kappa-B kinase subunit alpha (Homo sapiens) (UniProt O15111); experiment: Inhibition of full length human IKKalpha (M1 to E745 residues) expressed in mammalian expression system assessed as residual activity at 5 uM by KINOMEscan assay relative to control
[13] = biological target: Proto-oncogene tyrosine-protein kinase Src (Homo sapiens, UniProt P12931); experiment: Binding affinity to human SRC (L240 to L536 residues) expressed in bacterial expression system by KINOMEscan assay
[14] = biological target: Mast/stem cell growth factor receptor Kit (Homo sapiens, UniProt P10721, T670I/V559D); experiment: Binding affinity to human KIT (I571 to D952 residues) V559D/T670I double mutant expressed in bacterial expression system by KINOMEscan assay
[15] = biological target: Ribosomal protein S6 kinase alpha-3 (Homo sapiens, UniProt P51812); experiment: Binding affinity to human N-terminal RSK2 kinase domain 1 (M1 to D394 residues) expressed in mammalian expression system by KINOMEscan assay
[16] = biological target: MAP/microtubule affinity-regulating kinase 3 (Homo sapiens, UniProt P27448); experiment: Inhibition of full length human MARK3 (M1 to L729 residues) expressed in bacterial expression system assessed as residual activity at 5 uM by KINOMEscan assay relative to control
[17] = biological target: Serine/threonine-protein kinase B-raf (Homo sapiens, UniProt P15056, V600E); experiment: Binding affinity to human BRAF (S429 to E741 residues) V600E mutant expressed in mammalian expression system by KINOMEscan assay
[18] = biological target: Receptor tyrosine-protein kinase erbB-4 (Homo sapiens, UniProt Q15303); experiment: Inhibition of human ERBB4 (L690 to K994 residues) expressed in bacterial expression system assessed as residual activity at 5 uM by KINOMEscan assay relative to control
[19] = biological target: Cyclin-dependent kinase 3 (Homo sapiens, UniProt Q00526); experiment: Binding affinity to full length human CDK3 (M1 to H305 residues) expressed in bacterial expression system by KINOMEscan assay
[20] = biological target: Insulin-like growth factor 1 receptor (Homo sapiens, UniProt P08069); experiment: Binding affinity to human IGF1R (L972 to D1294 residues) expressed in bacterial expression system by KINOMEscan assay
HT-29 [21] = experiment: Cell cycle arrest in human HT-29 cells assessed as accumulation at G1-phase at 50 uM after 48 hrs by propidium iodide staining based flow cytometry (reference value: 41.86%); type: functional
Angiopoietin-1 receptor = Angiopoietin-1 receptor (Homo sapiens, UniProt Q02763); experiment: Binding affinity to human TIE2 (N804 to T1112 residues) expressed in bacterial expression system by KINOMEscan assay
[22] = biological target: Phosphatidylinositol 4,5-bisphosphate 3-kinase catalytic subunit alpha isoform (Homo sapiens, UniProt P42336); experiment: Binding affinity to human PIK3CA (R108 to N1068 residues) expressed in mammalian expression system by KINOMEscan assay
[23] = biological target: Serine/threonine-protein kinase 32C (Homo sapiens, UniProt Q86UX6); experiment: Binding affinity to human YANK3 (M68 to G486 residues) expressed in bacterial expression system by KINOMEscan assay
[24] = biological target: Serine/threonine-protein kinase pim-3 (Homo sapiens, UniProt Q86V86); experiment: Inhibition of human PIM3 (G16 to A317 residues) expressed in bacterial expression system assessed as residual activity at 5 uM by KINOMEscan assay relative to control
[25] = biological target: Serine/threonine-protein kinase PAK 2 (Homo sapiens, UniProt Q13177); experiment: Inhibition of partial length human PAK2 (P151 to R525 residues) expressed in bacterial expression system assessed as residual activity at 5 uM by KINOMEscan assay relative to control
[26] = test system: Mast/stem cell growth factor receptor Kit (Homo sapiens), P10721 [D816V]; experiment: Inhibition of human KIT (I571 to D952 residues) D816V mutant expressed in bacterial expression system assessed as residual activity at 5 uM by KINOMEscan assay relative to control
[27] = biological target: Serine/threonine-protein kinase mTOR (Homo sapiens) (UniProt P42345); experiment: Inhibition of mTOR in human HT-29 cells assessed as reduction in 4EBP1 phosphorylation up to 75 uM after 48 hrs by Western blot analysis; type: cell-based

Ribosomal protein S6 kinase alpha-3, sequence (P51812 whole entry, the tested form may be a part): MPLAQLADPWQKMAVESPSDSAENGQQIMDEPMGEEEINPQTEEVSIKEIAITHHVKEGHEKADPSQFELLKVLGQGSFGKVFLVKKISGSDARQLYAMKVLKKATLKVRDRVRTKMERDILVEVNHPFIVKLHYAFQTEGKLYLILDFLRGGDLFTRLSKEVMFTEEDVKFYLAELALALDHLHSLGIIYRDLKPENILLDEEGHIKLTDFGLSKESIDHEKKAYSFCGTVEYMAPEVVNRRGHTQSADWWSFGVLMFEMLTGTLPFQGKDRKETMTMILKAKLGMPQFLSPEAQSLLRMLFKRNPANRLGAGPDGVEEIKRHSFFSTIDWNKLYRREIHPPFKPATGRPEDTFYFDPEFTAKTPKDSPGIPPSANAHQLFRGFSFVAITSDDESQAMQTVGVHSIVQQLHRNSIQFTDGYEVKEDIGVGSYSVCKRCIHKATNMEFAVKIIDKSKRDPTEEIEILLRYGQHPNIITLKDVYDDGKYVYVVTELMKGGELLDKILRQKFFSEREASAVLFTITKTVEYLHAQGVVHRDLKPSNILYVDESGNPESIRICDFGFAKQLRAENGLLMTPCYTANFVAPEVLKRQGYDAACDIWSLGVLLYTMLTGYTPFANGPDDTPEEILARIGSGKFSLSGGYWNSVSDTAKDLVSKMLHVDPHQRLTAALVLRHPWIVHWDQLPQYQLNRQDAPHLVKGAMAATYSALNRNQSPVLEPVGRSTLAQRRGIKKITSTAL
Angiopoietin-1 receptor, sequence (Q02763 whole entry, the tested form may be a part, canonical isoform): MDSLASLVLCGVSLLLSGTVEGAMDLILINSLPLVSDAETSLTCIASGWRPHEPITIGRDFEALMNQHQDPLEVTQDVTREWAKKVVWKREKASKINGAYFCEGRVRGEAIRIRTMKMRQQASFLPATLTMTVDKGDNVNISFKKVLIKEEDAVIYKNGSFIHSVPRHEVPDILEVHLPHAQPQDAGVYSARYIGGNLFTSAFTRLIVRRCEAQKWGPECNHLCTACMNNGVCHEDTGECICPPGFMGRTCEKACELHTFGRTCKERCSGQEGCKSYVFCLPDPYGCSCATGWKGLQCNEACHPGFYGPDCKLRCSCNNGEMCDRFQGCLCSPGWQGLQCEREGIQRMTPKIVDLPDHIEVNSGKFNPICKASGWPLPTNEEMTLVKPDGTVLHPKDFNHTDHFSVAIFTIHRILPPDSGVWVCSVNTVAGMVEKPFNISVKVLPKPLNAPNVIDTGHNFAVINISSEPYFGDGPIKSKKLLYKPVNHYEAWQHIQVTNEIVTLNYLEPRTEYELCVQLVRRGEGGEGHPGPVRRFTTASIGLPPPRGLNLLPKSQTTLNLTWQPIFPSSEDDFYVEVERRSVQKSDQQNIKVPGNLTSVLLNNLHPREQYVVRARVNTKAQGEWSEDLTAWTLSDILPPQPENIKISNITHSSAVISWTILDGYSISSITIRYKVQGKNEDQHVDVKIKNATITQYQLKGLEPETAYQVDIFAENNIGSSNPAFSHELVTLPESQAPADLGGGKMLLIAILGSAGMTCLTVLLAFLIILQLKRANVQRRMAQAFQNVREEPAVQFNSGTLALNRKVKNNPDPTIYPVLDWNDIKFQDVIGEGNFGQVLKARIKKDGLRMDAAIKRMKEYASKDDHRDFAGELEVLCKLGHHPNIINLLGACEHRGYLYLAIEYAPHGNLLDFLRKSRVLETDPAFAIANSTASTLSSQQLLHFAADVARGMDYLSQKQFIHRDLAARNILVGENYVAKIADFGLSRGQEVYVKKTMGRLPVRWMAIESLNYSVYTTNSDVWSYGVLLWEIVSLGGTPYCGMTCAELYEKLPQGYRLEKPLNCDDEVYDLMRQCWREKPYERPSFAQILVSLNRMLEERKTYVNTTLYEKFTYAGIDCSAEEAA
Dual specificity mitogen-activated protein kinase kinase 1, sequence (Q02750 whole entry, the tested form may be a part): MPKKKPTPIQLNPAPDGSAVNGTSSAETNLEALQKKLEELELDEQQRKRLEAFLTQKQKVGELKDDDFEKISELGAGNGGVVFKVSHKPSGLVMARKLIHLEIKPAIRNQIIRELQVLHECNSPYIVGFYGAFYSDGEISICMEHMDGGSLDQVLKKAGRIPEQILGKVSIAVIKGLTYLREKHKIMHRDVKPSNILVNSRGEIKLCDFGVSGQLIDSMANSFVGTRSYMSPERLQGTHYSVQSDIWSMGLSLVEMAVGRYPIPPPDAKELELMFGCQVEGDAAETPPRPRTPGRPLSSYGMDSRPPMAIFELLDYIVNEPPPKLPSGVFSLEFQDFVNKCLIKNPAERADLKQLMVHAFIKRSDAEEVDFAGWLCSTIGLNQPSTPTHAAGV
Serine/threonine-protein kinase 32C, sequence (Q86UX6 whole entry, the tested form may be a part): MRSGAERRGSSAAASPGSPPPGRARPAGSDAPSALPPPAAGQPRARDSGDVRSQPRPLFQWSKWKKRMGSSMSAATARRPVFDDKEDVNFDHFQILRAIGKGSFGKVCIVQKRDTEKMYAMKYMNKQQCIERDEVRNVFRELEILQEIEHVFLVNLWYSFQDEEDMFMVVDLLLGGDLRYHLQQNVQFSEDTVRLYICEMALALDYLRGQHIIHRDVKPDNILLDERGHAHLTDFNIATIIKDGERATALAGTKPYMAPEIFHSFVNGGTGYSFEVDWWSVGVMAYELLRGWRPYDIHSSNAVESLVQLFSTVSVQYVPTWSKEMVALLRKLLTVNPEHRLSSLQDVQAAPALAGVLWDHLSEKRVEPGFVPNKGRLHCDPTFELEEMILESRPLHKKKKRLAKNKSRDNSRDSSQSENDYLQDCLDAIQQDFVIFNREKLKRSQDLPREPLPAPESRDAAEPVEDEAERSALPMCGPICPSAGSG
Mitogen-activated protein kinase kinase kinase 9, sequence (P80192 whole entry, looked up, the tested form may be a part): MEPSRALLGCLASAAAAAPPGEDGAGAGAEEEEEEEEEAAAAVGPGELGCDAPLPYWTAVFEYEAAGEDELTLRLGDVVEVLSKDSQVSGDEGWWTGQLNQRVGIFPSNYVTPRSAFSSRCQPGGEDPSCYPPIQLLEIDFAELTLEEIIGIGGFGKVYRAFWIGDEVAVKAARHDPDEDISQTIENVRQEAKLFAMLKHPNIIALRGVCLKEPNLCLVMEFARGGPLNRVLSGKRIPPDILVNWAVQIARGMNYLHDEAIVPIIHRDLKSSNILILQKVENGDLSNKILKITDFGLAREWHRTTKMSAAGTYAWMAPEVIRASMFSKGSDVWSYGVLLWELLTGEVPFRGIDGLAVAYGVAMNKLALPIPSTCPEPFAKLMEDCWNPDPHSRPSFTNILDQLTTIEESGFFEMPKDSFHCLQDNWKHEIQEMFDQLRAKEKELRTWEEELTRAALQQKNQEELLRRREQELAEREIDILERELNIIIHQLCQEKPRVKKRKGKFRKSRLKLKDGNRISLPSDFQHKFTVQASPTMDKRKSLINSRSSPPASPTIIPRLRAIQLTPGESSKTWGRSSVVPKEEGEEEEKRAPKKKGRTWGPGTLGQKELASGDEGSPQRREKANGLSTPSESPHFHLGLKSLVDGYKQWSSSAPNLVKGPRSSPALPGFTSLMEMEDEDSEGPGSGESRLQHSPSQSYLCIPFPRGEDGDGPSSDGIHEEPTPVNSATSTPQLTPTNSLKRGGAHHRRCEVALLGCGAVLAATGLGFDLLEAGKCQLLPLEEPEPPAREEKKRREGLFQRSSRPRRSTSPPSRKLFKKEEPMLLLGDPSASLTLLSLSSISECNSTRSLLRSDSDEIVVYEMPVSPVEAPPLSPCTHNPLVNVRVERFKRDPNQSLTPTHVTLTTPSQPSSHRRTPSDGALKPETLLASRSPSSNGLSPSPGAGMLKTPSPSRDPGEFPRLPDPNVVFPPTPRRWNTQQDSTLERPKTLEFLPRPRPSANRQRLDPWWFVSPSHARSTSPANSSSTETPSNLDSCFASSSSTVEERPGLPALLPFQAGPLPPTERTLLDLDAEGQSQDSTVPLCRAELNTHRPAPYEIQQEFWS
Serine/threonine-protein kinase PAK 2, sequence (Q13177 whole entry, the tested form may be a part): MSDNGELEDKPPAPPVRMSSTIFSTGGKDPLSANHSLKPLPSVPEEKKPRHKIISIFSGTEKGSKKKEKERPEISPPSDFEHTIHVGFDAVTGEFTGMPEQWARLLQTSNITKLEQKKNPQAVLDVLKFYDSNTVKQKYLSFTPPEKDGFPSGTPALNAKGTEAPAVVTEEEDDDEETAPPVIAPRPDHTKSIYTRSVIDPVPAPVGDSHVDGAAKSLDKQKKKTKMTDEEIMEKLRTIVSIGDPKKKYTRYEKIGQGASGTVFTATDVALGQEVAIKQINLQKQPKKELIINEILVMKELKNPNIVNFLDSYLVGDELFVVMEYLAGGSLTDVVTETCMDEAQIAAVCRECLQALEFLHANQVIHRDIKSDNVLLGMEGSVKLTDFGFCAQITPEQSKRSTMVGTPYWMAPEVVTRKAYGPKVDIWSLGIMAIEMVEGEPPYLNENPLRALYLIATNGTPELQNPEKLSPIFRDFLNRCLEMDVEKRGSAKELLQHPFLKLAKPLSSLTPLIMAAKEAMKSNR
Cyclin-dependent kinase 3, sequence (Q00526 whole entry, the tested form may be a part): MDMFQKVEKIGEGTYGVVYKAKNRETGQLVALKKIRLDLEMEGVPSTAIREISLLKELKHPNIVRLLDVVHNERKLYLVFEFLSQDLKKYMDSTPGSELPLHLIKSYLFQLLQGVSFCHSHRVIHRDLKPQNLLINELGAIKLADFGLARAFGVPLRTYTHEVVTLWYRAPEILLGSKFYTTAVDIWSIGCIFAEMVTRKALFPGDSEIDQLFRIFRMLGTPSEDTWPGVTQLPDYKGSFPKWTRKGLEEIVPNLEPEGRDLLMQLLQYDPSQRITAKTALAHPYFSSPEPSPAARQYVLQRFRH

CC(C)CN(C(=O)c1cccnc1)c1c2ccccc2c(=O)n2c1[nH]c1ccccc12 was tested, and the GI50 (SW-620 [1]) was 23.8 µM, the Activity [2] was 91% and the inhibition (HT-29 [3]) was “Active”. The Kd [4] was at least 5 µM, the Activity (SW-620 [5]) was 19.6% and the Activity [6] was 100%. For the same compound, the Activity (HT-29 [7]) was “Dose-dependent effect”, the Activity [8] was 100% and the Activity (SW-620 [9]) was 29.26%. The Activity [10] was 84%, the Kd [11] was at least 5 µM and the Activity [12] was 100%. For the same compound, the Kd [13] was at least 5 µM, the Kd [14] was at least 5 µM and the Kd [15] was at least 5 µM. The Activity [16] was 94%, the Kd [17] was at least 5 µM and the Activity [18] was 98%. The Kd [19] was at least 5 µM, the Kd [20] was at least 5 µM and the Activity (HT-29 [21]) was 42.2%. For the same compound, the Kd (Angiopoietin-1 receptor) was at least 5 µM, the Kd [22] was at least 5 µM and the Kd [23] was at least 5 µM. The Activity [24] was 100%, the Activity [25] was 100% and the Activity [26] was 100%. For the same compound, the inhibition [27] was “Active”.
